Measurements taken from ChEMBL document CHEMBL2069235, “Synthesis and biological evaluation of tyrosine modified analogues of the α4β7 integrin inhibitor biotin-R₈ERY” (Bioorg Med Chem, 2012).
Active and inactive are the calls of the source. No cut-off for these calls is given here. *1 amine or outer side, *2 acyl side, *3 side chain or, on linkers, in order; H or OH if unused. Where a SMILES comes first, the peptide text is derived from it. [ ]: non-standard residue; d: D form. The star is where a group is joined. X7 = O=C([C@H](Cc1ccc(-c2cccc([N+](=O)[O-])c2)cc1)N[*:1])[*:2]; Phe(4-(2-MeO-Ph)) = COc1ccccc1-c1ccc(C[C@H](N)C(=O)O)cc1; X3 = COc1cccc(OC)c1-c1ccc(C[C@H](N[*:1])C(=O)[*:2])cc1; X6 = COc1ccc(-c2ccc(C[C@H](N[*:1])C(=O)[*:2])cc2)cc1OC; X5 = N#Cc1ccc(-c2ccc(C[C@H](N[*:1])C(=O)[*:2])cc2)cc1; Bip(4'-Me) = Cc1ccc(-c2ccc(C[C@H](N)C(=O)O)cc2)cc1; X4 = O=C([C@H](Cc1ccc(C2=CCCCC2)cc1)N[*:1])[*:2]; Biotin = O=C1N[C@H]2[C@H](CS[C@H]2CCCCC(=O)*)N1; X1 = O=C([C@H](Cc1ccc(C2CCCCC2)cc1)N[*:1])[*:2]

Tests used:
Assay type in all cases: cell-based
[1] = molecular target: T1, Integrin alpha-4/beta-7 (Mus musculus) (UniProt Q00651+P26011); test: Inhibition of alpha4beta7 assessed as inhibition of Mn(2+)-activated adhesion of mouse TK-1 T cells to mouse MAdCAM-1 at 50 uM incubated for 1 hr by cell adhesion assay
Summary of the method: (§1)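 TK-1 cells (mouse AKR/Cum α4β7+/α4β1− CD8 T lymphoma), grown at 37 °C in RPMI 1640 with 10% FCS and 0.05 mM β-mercaptoethanol, were washed and held 1 h at room temperature in HBSS/10 mM Hepes with peptide. They were then activated with 2 mM MnCl₂ and added at 10⁶ cells/well to glass slides coated with mouse MAdCAM-1-Fc (10 μg/ml, FBS-blocked). Adhesion ran 30 min.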

[2] = molecular target: T1, Integrin alpha-4/beta-7 (Mus musculus); test: Inhibition of alpha4beta7 assessed as inhibition of Mn(2+)-activated adhesion of mouse TK-1 T cells to mouse MAdCAM-1 at 100 uM incubated for 1 hr by cell adhesion assay; summary of the method: as §1
[3] = molecular target: T1, Integrin alpha-4/beta-7 (Mus musculus); test: Inhibition of alpha4beta7 assessed as inhibition of Mn(2+)-activated adhesion of mouse TK-1 T cells to mouse MAdCAM-1 at 25 uM incubated for 1 hr by cell adhesion assay; summary of the method: as §1
[4] = molecular target: T1, Integrin alpha-4/beta-7 (Mus musculus); test: Inhibition of alpha4beta7 assessed as inhibition of Mn(2+)-activated adhesion of mouse TK-1 T cells to mouse MAdCAM-1 at <5 to 10 uM incubated for 1 hr by cell adhesion assay; summary of the method: as §1

Row | SMILES | inhibition [1] | inhibition [2] | inhibition [3] | inhibition [4]
1 | N=C(N)NCCC[C@H](NC(=O)CCCC[C@@H]1SC[C@@H]2NC(=O)N[C@@H]21)C(=O)N[C@@H](CCCNC(=N)N)C(=O)N[C@@H](CCCNC(=N)N)C(=O)N[C@@H](CCCNC(=N)N)C(=O)N[C@@H](CCCNC(=N)N)C(=O)N[C@@H](CCCNC(=N)N)C(=O)N[C@@H](CCCNC(=N)N)C(=O)N[C@@H](CCCNC(=N)N)C(=O)N[C@@H](CCC(=O)O)C(=O)N[C@@H](CCCNC(=N)N)C(=O)N[C@@H](Cc1ccc(C2CCCCC2)cc1)C(=O)O (Biotin-RRRRRRRRER[X1]-OH) | 71.7% | 64.8% | Active | inactive
2 | N#Cc1ccc(-c2ccc(C[C@H](NC(=O)[C@H](CCCNC(=N)N)NC(=O)[C@H](CCC(=O)O)NC(=O)[C@H](CCCNC(=N)N)NC(=O)[C@H](CCCNC(=N)N)NC(=O)[C@H](CCCNC(=N)N)NC(=O)[C@H](CCCNC(=N)N)NC(=O)[C@H](CCCNC(=N)N)NC(=O)[C@H](CCCNC(=N)N)NC(=O)[C@H](CCCNC(=N)N)NC(=O)[C@H](CCCNC(=N)N)NC(=O)CCCC[C@@H]3SC[C@@H]4NC(=O)N[C@@H]43)C(=O)O)cc2)cc1 (Biotin-RRRRRRRRER[X5]-OH) | 45% | 57% |  | 
3 | COc1ccc(-c2ccc(C[C@H](NC(=O)[C@H](CCCNC(=N)N)NC(=O)[C@H](CCC(=O)O)NC(=O)[C@H](CCCNC(=N)N)NC(=O)[C@H](CCCNC(=N)N)NC(=O)[C@H](CCCNC(=N)N)NC(=O)[C@H](CCCNC(=N)N)NC(=O)[C@H](CCCNC(=N)N)NC(=O)[C@H](CCCNC(=N)N)NC(=O)[C@H](CCCNC(=N)N)NC(=O)[C@H](CCCNC(=N)N)NC(=O)CCCC[C@@H]3SC[C@@H]4NC(=O)N[C@@H]43)C(=O)O)cc2)cc1OC (Biotin-RRRRRRRRER[X6]-OH) | 37.9% | 50.1% |  | 
4 | N=C(N)NCCC[C@H](NC(=O)CCCC[C@@H]1SC[C@@H]2NC(=O)N[C@@H]21)C(=O)N[C@@H](CCCNC(=N)N)C(=O)N[C@@H](CCCNC(=N)N)C(=O)N[C@@H](CCCNC(=N)N)C(=O)N[C@@H](CCCNC(=N)N)C(=O)N[C@@H](CCCNC(=N)N)C(=O)N[C@@H](CCCNC(=N)N)C(=O)N[C@@H](CCCNC(=N)N)C(=O)N[C@@H](CCC(=O)O)C(=O)N[C@@H](CCCNC(=N)N)C(=O)N[C@@H](Cc1ccc(-c2cccc([N+](=O)[O-])c2)cc1)C(=O)O (Biotin-RRRRRRRRER[X7]-OH) | 50.5% | 60.3% |  | 

Results, then the compound that gave them:

Row | inhibition [1] | inhibition [2] | inhibition [3] | inhibition [4] | SMILES
5 | 66.4% | 71.3% |  |  | N=C(N)NCCC[C@H](NC(=O)[C@H](CCCNC(=N)N)NC(=O)[C@H](CC(=O)O)NC(=O)[C@H](Cc1ccc(O)cc1)NC(=O)[C@@H](CCCNC(=N)N)NC(=O)[C@@H](CCCNC(=N)N)NC(=O)[C@@H](CCCNC(=N)N)NC(=O)[C@@H](CCCNC(=N)N)NC(=O)[C@@H](CCCNC(=N)N)NC(=O)[C@@H](CCCNC(=N)N)NC(=O)[C@@H](CCCNC(=N)N)NC(=O)[C@@H](CCCNC(=N)N)NC(=O)[C@@H](CCCNC(=N)N)NC(=O)CCCC[C@@H]1SC[C@@H]2NC(=O)N[C@@H]21)C(=O)N[C@@H](CCC(=O)O)C(=O)N[C@@H](Cc1ccc(O)cc1)C(=O)O
6 | 8.73% | 18.2% |  |  | N=C(N)NCCC[C@H](NC(=O)CCCC[C@@H]1SC[C@@H]2NC(=O)N[C@@H]21)C(=O)N[C@@H](CCCNC(=N)N)C(=O)N[C@@H](CCCNC(=N)N)C(=O)N[C@@H](CCCNC(=N)N)C(=O)N[C@@H](CCCNC(=N)N)C(=O)N[C@@H](CCCNC(=N)N)C(=O)N[C@@H](CCCNC(=N)N)C(=O)N[C@@H](CCCNC(=N)N)C(=O)N[C@@H](CCC(=O)O)C(=O)N[C@@H](CCCNC(=N)N)C(=O)N[C@@H](Cc1ccc(O)cc1)C(=O)O (Biotin-RRRRRRRRERY-OH)
7 | 47.4% | 57.3% |  |  | Cc1ccc(-c2ccc(C[C@H](NC(=O)[C@H](CCCNC(=N)N)NC(=O)[C@H](CCC(=O)O)NC(=O)[C@H](CCCNC(=N)N)NC(=O)[C@H](CCCNC(=N)N)NC(=O)[C@H](CCCNC(=N)N)NC(=O)[C@H](CCCNC(=N)N)NC(=O)[C@H](CCCNC(=N)N)NC(=O)[C@H](CCCNC(=N)N)NC(=O)[C@H](CCCNC(=N)N)NC(=O)[C@H](CCCNC(=N)N)NC(=O)CCCC[C@@H]3SC[C@@H]4NC(=O)N[C@@H]43)C(=O)O)cc2)cc1 (Biotin-RRRRRRRRER[Bip(4'-Me)]-OH)
8 | 48.1% | 47.1% |  |  | COc1ccccc1-c1ccc(C[C@H](NC(=O)[C@H](CCCNC(=N)N)NC(=O)[C@H](CCC(=O)O)NC(=O)[C@H](CCCNC(=N)N)NC(=O)[C@H](CCCNC(=N)N)NC(=O)[C@H](CCCNC(=N)N)NC(=O)[C@H](CCCNC(=N)N)NC(=O)[C@H](CCCNC(=N)N)NC(=O)[C@H](CCCNC(=N)N)NC(=O)[C@H](CCCNC(=N)N)NC(=O)[C@H](CCCNC(=N)N)NC(=O)CCCC[C@@H]2SC[C@@H]3NC(=O)N[C@@H]32)C(=O)O)cc1 (Biotin-RRRRRRRRER[Phe(4-(2-MeO-Ph))]-OH)
9 | 38.3% | 50.9% |  |  | COc1cccc(OC)c1-c1ccc(C[C@H](NC(=O)[C@H](CCCNC(=N)N)NC(=O)[C@H](CCC(=O)O)NC(=O)[C@H](CCCNC(=N)N)NC(=O)[C@H](CCCNC(=N)N)NC(=O)[C@H](CCCNC(=N)N)NC(=O)[C@H](CCCNC(=N)N)NC(=O)[C@H](CCCNC(=N)N)NC(=O)[C@H](CCCNC(=N)N)NC(=O)[C@H](CCCNC(=N)N)NC(=O)[C@H](CCCNC(=N)N)NC(=O)CCCC[C@@H]2SC[C@@H]3NC(=O)N[C@@H]32)C(=O)O)cc1 (Biotin-RRRRRRRRER[X3]-OH)
10 | 49.7% | 59.1% |  |  | N=C(N)NCCC[C@H](NC(=O)CCCC[C@@H]1SC[C@@H]2NC(=O)N[C@@H]21)C(=O)N[C@@H](CCCNC(=N)N)C(=O)N[C@@H](CCCNC(=N)N)C(=O)N[C@@H](CCCNC(=N)N)C(=O)N[C@@H](CCCNC(=N)N)C(=O)N[C@@H](CCCNC(=N)N)C(=O)N[C@@H](CCCNC(=N)N)C(=O)N[C@@H](CCCNC(=N)N)C(=O)N[C@@H](CCC(=O)O)C(=O)N[C@@H](CCCNC(=N)N)C(=O)N[C@@H](Cc1ccc(C2=CCCCC2)cc1)C(=O)O (Biotin-RRRRRRRRER[X4]-OH)
